Bioassay records from PubChem.
Most compounds without a hit are left out; they make up all but 6.4% or so of the library.
H69AR growth 86K – proliferation blockers of H69AR lung cancer cells, primary screen, cell-based, human, 86K library | viability, % at 10 µM | H69AR lung tumor viability, ATP luminescence, 72 h; active compounds read low | hit rate 6% among 85,000;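 active = viability at or below 40%; inactive = viability above 40%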;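 also: multidrug resistant small cell line overexpressing MRP-1 efflux transporter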
HUVEC prolif 384 – inhibitors of HUVEC proliferation, primary screen, cell-based, 384-well; hit rate 1.1% among 86,000; AID 648, 2007; CellTiter-Glo luminescence, 72 h; active compounds read low; viability, % at 10 µM (by protocol);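 active = viability at or below 30%; inactive = viability above 30%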
Jurkat tox 60K – cytotoxicity toward Jurkat T cells, primary screen, cytotoxicity control, cell-based, Jurkat E6.1, 60K MLSMR library. inhibition, % at 4 µM. Jurkat E6.1 viability, ATP luminescence, 48 h. hit rate 1.2% among 56,000;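 active = inhibition above the mean inhibition of all tested compounds plus 3 SD, cut at about 28% in these data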
Lung fibro prol – antiproliferative effect on LL 47 fibroblasts – human, LL 47 cells, CellTiter-Glo luminescence, primary screen | LL 47 human lung fibroblast viability, ATP luminescence; active compounds read low | viability, % at 10 µM | hit rate 1.1% among 85,000;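 active = viability at or below 50% in the single dose screen; inactive = viability above 50%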;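 also: compound exposure lasted 72 h before the ATP readout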
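Test system: LL 47 human lung fibroblasts; Quantity: 1,150 cells/well; Buffer or medium: IMEM plus 15% FBS; Dosing: tenfold compound dosing solution, DMSO at 0.1%; Timing: overnight cell rest, 72 h compound treatment at 37 °C; Detection: ATP-based CellTiter-Glo luminescent readout; Read-out basis: viability percentage against median untreated-cell control; Controls: cell-only wells, no compound.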
Large screens that a line does not name were inactive.

O=C(c1ccc(N2C(=O)C3CC=C(Cl)CC3C2=O)cc1)N1CCCCC1 (configuration not stated)	none (no result: Jurkat tox 60K)
Cc1cccc(NC(=O)CSc2nc3ccccc3c3nc(CCc4c(C)n[nH]c4C)nn23)c1	H69AR growth 86K 1.1, HUVEC prolif 384 2.0, Lung fibro prol 26.1 (no result: Jurkat tox 60K)
O=S(=O)(NCc1ccccc1)c1cccs1	none (no result: Jurkat tox 60K)
Cc1nn2c(-c3ccccc3)nnc2c2ccccc12	H69AR growth 86K 39.1
COc1ccc(S(=O)NC2CCCCC2)c(OC)c1C (configuration not stated)	none (no result: Jurkat tox 60K)
Cc1cccc(-n2nnnc2SC(C)C(=O)NCCC2=CCCCC2)c1 (configuration not stated)	H69AR growth 86K 35.0 (no result: Jurkat tox 60K)
CCCCN(CCCC)c1nc(OC)nc(-n2nnc(C(C)=O)c2C)n1	H69AR growth 86K 37 (no result: Jurkat tox 60K)
Cc1ccc(Cn2cnc3ccccc32)cc1	none (no result: Jurkat tox 60K)
Cc1ccc(S(=O)(=O)/N=C(\CCl)N2CCOCC2)cc1	H69AR growth 86K 1.2 (no result: Jurkat tox 60K)
COC(=O)C(O)(CC(=O)Nc1cc(Cl)ccc1Cl)C(F)(F)F (configuration not stated)	none (no result: Jurkat tox 60K)
COC(=O)c1c(C)oc2c1cc(NS(=O)(=O)c1cccs1)c1ccccc12	H69AR growth 86K 20 (no result: Jurkat tox 60K)
COC(=O)c1ccc(NC(=O)c2sc3nc(-c4ccccc4)cn3c2C)cc1	H69AR growth 86K 37
Cc1ccc(OC(=S)Nc2ccc(O)cc2)cc1	H69AR growth 86K 15 (no result: Jurkat tox 60K)
COc1ccccc1Oc1nc2c(c(=O)n(Cc3ccccc3F)c(=O)n2C)n1C	H69AR growth 86K 40
c1ccc(Cc2nn3c(-c4ccncc4)nnc3s2)cc1	none
COC(=O)C1=C(C)NC2=C(C(=O)CC(c3cccs3)C2)C1c1ccsc1 (configuration not stated)	H69AR growth 86K 24 (no result: Jurkat tox 60K)
CCC1Oc2ccc(C)cc2N(CC(=O)N(Cc2cccnc2)Cc2cccc(F)c2)C1=O (configuration not stated)	none (no result: Jurkat tox 60K)
CC(=O)c1ccc(NC(=O)c2ccc3nc(-c4ccco4)c(-c4ccco4)nc3c2)cc1	H69AR growth 86K 2.4 (no result: Jurkat tox 60K)
Cc1ccc(C(=O)CC(C(=O)O)n2cccn2)cc1 (configuration not stated)	none
CCCOC(=O)c1ccc(Oc2c(-c3ccc(OC)cc3O)n[nH]c2C)cc1	H69AR growth 86K 1.6, HUVEC prolif 384 25
CCOC(=O)c1sc(NC(=O)C(CC)Sc2nnc3c4ccccc4n(CC)c3n2)nc1C (configuration not stated)	none
O=C(c1ccncc1)N(Cc1cc2ccccc2[nH]c1=O)C1CCCCC1	Jurkat tox 60K 47
CC(=O)N1CCC(C(=O)Nc2ccccc2)(N(Cc2ccccc2)C(=O)c2cccnc2)CC1	none (no result: Jurkat tox 60K)
c1cc(Nc2ncnc3sccc23)cc(-c2nnc3n2CCCCC3)c1	none
CCN(C)c1ccc(/C=N\n2nnnc2N)cc1	Jurkat tox 60K 82.2 (no result: H69AR growth 86K, HUVEC prolif 384, Lung fibro prol)
COC(=O)C1=C(Nc2ccc(C)cc2)C=C(C)C(C(=O)OC)C1c1cccc(OC)c1 (configuration not stated)	H69AR growth 86K 17.2 (no result: Jurkat tox 60K)
CCC(Sc1nc2ccccc2s1)C(=O)Nc1cc(C)on1 (configuration not stated)	none (no result: Jurkat tox 60K)
COc1cccc(C(=O)COC(=O)C(C)N2C(=O)C3C4C=CC(C4)C3C2=O)c1 (configuration not stated)	none (no result: Jurkat tox 60K)
Cc1cc(-n2c(C)cc(C(=O)CSc3ccc4c(c3)OCCO4)c2C)no1	none
Cc1ccc(C)c(NC(=S)c2ccccn2)c1	H69AR growth 86K 2.7 (no result: Jurkat tox 60K)
Nc1[nH]c(=O)ncc1F	none (no result: Jurkat tox 60K)
CC(=O)Nc1ccc(NC(=O)c2ccccc2C)cc1	none (no result: Jurkat tox 60K)
CCOc1ccc2[nH]c(=O)c(CN(Cc3ccccc3OC)C(=O)c3ccccc3)cc2c1	H69AR growth 86K 27 (no result: Jurkat tox 60K)
COc1ccc(-c2nc3ccccc3[nH]2)cc1	none (no result: Jurkat tox 60K)
CCOc1cc(S(=O)(=O)N2CCC(Cc3ccccc3)CC2)c(OCC)cc1-n1cnnn1	none
Cc1cc(C)c(C)c(C(=O)CSc2nnc(-c3ccc4[nH]c(C)c(C)c4c3)o2)c1C	H69AR growth 86K 8.7, Lung fibro prol 43.8 (no result: Jurkat tox 60K)
CCC1Oc2ccc(C)cc2N(CC(=O)N(Cc2ccncc2)Cc2ccco2)C1=O (configuration not stated)	H69AR growth 86K 34 (no result: Jurkat tox 60K)
CCOC(=O)C1CCN(C(=O)c2sc3nc(-c4ccc(F)cc4)cn3c2C)CC1	H69AR growth 86K 35
CCOC(=O)c1[nH]nc(-c2cc(CC)c(O)cc2O)c1-c1cscn1	none (no result: Jurkat tox 60K)
Clc1ccc2c(c1)C(N1CCNCC1)Cc1ccccc1S2 (configuration not stated)	H69AR growth 86K 2.0, HUVEC prolif 384 2.3, Lung fibro prol 2.4 (no result: Jurkat tox 60K)
CCOC(=O)c1cnn2c(C(F)(F)F)cc(-c3ccccc3)nc12	none
CCOc1ccc(C(=O)NCC(=O)OC(C)C(=O)NCc2ccco2)cc1OCC (configuration not stated)	none
Nc1cc(CN2C(=O)c3ccccc3C2=O)cc(Cl)c1O	H69AR growth 86K 34.1
O=C1CCCN1c1ccc(S(=O)(=O)Nc2ccc3c(c2)OCCO3)cc1	Jurkat tox 60K 82.0 (no result: H69AR growth 86K, HUVEC prolif 384, Lung fibro prol)
Cc1ccc(/C(N)=N/OC(=O)/C=C/c2ccccc2)cc1	none (no result: Jurkat tox 60K)
Cc1ccc2[nH]c(=O)c(CN(Cc3ccco3)C(=O)c3ccncc3)cc2c1	H69AR growth 86K 23, Jurkat tox 60K 40
COc1ccccc1CNc1nc2ccccc2n1CCN1CCCCC1	H69AR growth 86K 36
CC1=CC(C)(C)N(C(=O)C(C)N2C(=O)c3ccccc3C2=O)c2ccc(C)cc21 (configuration not stated)	none (no result: Jurkat tox 60K)
CC(=O)Nc1cccc(C(=O)NC(C)c2ccc(S(N)(=O)=O)cc2)c1 (configuration not stated)	none (no result: Jurkat tox 60K)
Cn1cc(SCC(=O)Nc2ccc3c(c2)OCCO3)c2ccccc21	none (no result: Jurkat tox 60K)
O=C(CCl)N(c1ccc(Cl)cc1)c1c[nH]c2ccccc12	H69AR growth 86K 1.1, HUVEC prolif 384 3.9, Lung fibro prol 2.4 (no result: Jurkat tox 60K)
Cc1ccc(P(=Nc2ccccc2)(N2CCOCC2)N2CCOCC2)o1	none
CCOc1cc(N2CCOCC2)c(OCC)cc1NS(=O)(=O)c1ccc(Cl)s1	H69AR growth 86K 20.1, Jurkat tox 60K 69.2 (no result: Lung fibro prol)
O=C(CSc1ccc2nnc(-c3ccccn3)n2n1)Nc1ccc2c(c1)OCO2	none
CC(=O)Nc1nc(C)c(-c2csc(Nc3ccc(O)cc3)n2)s1	H69AR growth 86K 7.2, Lung fibro prol 47.3
O=C1NC2(CCCC2)N=C1c1ccc(Cl)cc1	none
Cc1ccc2c(c1)nnn2C1CCN(C(=O)C2CCCCC2)CC1	none
COC(=O)c1ccc(S(=O)(=O)NCCSc2nnc3c4ccccc4n(C)c3n2)cc1	none
O=C(CSc1nnc2c(Cl)cc(C(F)(F)F)cn12)Nc1ccc2c(c1)OCO2	none (no result: Jurkat tox 60K)
COc1ccc(-c2cn3cc(C)ccc3n2)cc1OC	H69AR growth 86K 38.9
CS(=O)(=O)N1CCN(c2ccccc2NC(=O)c2ccc(-c3ccc(Cl)cc3Cl)o2)CC1	none
CCOc1cc(S(=O)(=O)N2CC=C(c3ccc(F)cc3)CC2)c(OCC)cc1-n1cnnn1	H69AR growth 86K 12.1, Lung fibro prol 48.5
O=C(CCl)N(c1ccccc1)c1c[nH]c2ccccc12	H69AR growth 86K 0.4, HUVEC prolif 384 6.9, Lung fibro prol 1.7 (no result: Jurkat tox 60K)
